An excerpt weighted towards active compounds, which were near 2.4% of everything screened.
HTR5A ag ctr: HTR5A agonists in luminescence cell assay, primary screen, counter-screen for OPRM1-OPRD1 heterodimer agonist project, full-deck HTS. 5-hydroxytryptamine receptor 5A (Homo sapiens), P47898. cell-based. activation, % at 9.3 µM. hit rate 0.61% among 340,000. AID 504692, 2011; in the data active = activation mostly above about 9.5%, no sharp cut-off; inactive = mostly below about 7.6%
OPRM1-OPRD1 ag: agonists of OPRM1-OPRD1 heterodimerization, primary screen, cell-based, luminescence | Mu-type opioid receptor (Homo sapiens) + Delta-type opioid receptor (Homo sapiens), … | cells | activation, % at 9.3 µM | hit rate 0.3% among 340,000; in the data active = activation above about 18%
MC4R ag barr: MC4R agonists recruiting beta-arrestin, primary screen, cell-based, luminescence, agonist arm of biased-ligand search. hit rate 0.98% among 360,000. Melanocortin receptor 4 (Homo sapiens), P32245. activation, % at 8.9 µM. U2OS MC4R beta-arrestin complementation; percent of melanotan II response, DMSO zero;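 active = activation above a per-plate cutoff, the mean activation of sample wells on that plate plus 3 SD, cut at about 8% in these data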
Target sequence (P32245 whole entry, looked up): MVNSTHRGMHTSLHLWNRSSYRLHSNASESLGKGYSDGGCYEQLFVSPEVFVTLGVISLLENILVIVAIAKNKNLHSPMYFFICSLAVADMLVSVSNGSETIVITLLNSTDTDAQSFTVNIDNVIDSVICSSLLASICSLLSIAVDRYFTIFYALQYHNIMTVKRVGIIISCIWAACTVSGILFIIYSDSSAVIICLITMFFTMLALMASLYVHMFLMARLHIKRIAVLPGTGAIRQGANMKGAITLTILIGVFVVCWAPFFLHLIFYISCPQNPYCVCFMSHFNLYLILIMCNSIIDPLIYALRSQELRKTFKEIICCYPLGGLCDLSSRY
HTR5A inv ctr: HTR5A inverse agonists in luminescence cell assay, primary screen, counter-screen for OPRM1-OPRD1 heterodimer inverse agonist project, full-deck HTS; inhibition, % at 9.3 µM; hit rate 0.083% among 340,000; HTR5A cell line, inverse agonism; in the data active = inhibition mostly above about 23%, no sharp cut-off; inactive = mostly below about 18%
MC4R antagonist: MC4R antagonists of cAMP signaling, primary screen, cell-based, TR-FRET, antagonist arm of biased-ligand search; MC4R-expressing cells, MTII-stimulated cAMP, LANCE TR-FRET; inhibition, % at 6.5 µM; hit rate 0.48% among 360,000; AID 540295, 2011;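 active = inhibition above its plate's cutoff, the mean of tested wells on that plate plus 3 SD, cut at about 29% in these data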
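Material – human MC4R-expressing U2OS cells · Repeats – no replicates · Detection – TR-FRET with Eu-cAMP and labeled anti-cAMP, 671 nm · Times – compound 30 min, challenge 1 h, detection 1 h · Compound – single nominal compound dose of 6.5 µM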
OPRM1-OPRD1 inv: inverse agonists of MOR-DOR heterodimerization, primary screen, cell-based, luminescence | hit rate 0.21% among 340,000 | cell-based MOR-DOR heterodimer luminescence, inverse agonism | Mu-type opioid receptor (Homo sapiens) + Delta-type opioid receptor (Homo sapiens), … | inhibition, % at 9.3 µM; in the data active = inhibition above about 22%, passing the limit was not always enough
A number is an active result; – = inactive; · = no result given.

SMILES	HTR5A ag ctr	OPRM1-OPRD1 ag	MC4R ag barr	HTR5A inv ctr	MC4R antagonist	OPRM1-OPRD1 inv
NC(=O)c1nsc(C(=O)N(c2cccc(F)c2)C(C(=O)NC2CCCC2)c2ccco2)c1N (stereo not drawn)	–	–	8.9	–	–	–
O=c1[nH]cnc2c1c(-c1ccccc1)cn2-c1cccc(Cl)c1	10.0	–	–	–	–	–
N#CC1C(=O)NC(c2ccccc2)=CC1c1ccccc1 (stereo not drawn)	–	–	–	52.1	–	69.0
CCc1cccc(NS(=O)(=O)c2ccc(-n3cccn3)cc2)c1	–	–	8.3	–	–	–
COc1ccccc1-c1cn[nH]c1-c1ccc(OCc2ccc(F)cc2)cc1O	–	–	–	–	–	–
Cc1ccc(S(=O)(=O)NN(Cc2ccccc2)Cc2ccccc2)cc1	·	·	8.8	·	–	·
O=C(CSc1ccc([N+](=O)[O-])cc1)NNC(=O)c1ccccc1F	–	–	–	–	–	–
CCOC(=O)c1c(CSc2cccs2)n(C)c2cc(Br)c(O)c(CN(C)C)c12	–	–	–	–	–	–
CC(=O)N1CCOc2ccc(S(=O)(=O)NC(C)c3ccccc3)cc21 (stereo not drawn)	–	–	–	–	–	–
CC1Cc2ccccc2N1C(=O)c1nn(C)cc1Br (stereo not drawn)	–	–	–	–	–	–
CCOC(=O)c1c(C)sc2c1N(C(=O)CCl)c1cc(Cl)ccc1S2	18.9	35.6	–	–	–	–
CC(=O)N1CCOCCOCCN(C(C)=O)CCOCC1	–	–	–	–	–	–
CN(C)CCN(Cc1ccc(Cl)cc1)c1ccccn1	–	–	–	–	–	–
C=CCNc1nc(Cl)nc(Nc2cc(Cl)ccc2OC)n1	–	–	8.8	–	–	–
COc1cccc(C(=O)NCC(=O)OCC(=O)C(C)(C)C)c1	–	–	–	–	–	–
COC(=O)c1sc(NC(=O)CSc2nnnn2-c2cccc(OC)c2)nc1C	–	–	8.7	–	–	–
CCc1ccccc1NC(=O)CSc1nc2n[nH]c(C)c2c(=N)n1-c1ccc(OC)cc1	–	–	–	–	–	–
CCCC1CCC(=NNS(=O)(=O)c2ccc(C)c([N+](=O)[O-])c2)CC1 (stereo not drawn)	13	–	–	–	–	–
COc1ccc(N(CCCN2C(=O)c3cccc4cccc(c34)C2=O)C(=O)c2ccncc2)cc1	–	–	–	–	–	–
COc1cc(/C=C2\N=C3CCCCCN3C2=O)ccc1O	–	–	–	–	–	–
CC(C)(C)C(=O)Nc1ccc(C(=O)COC(=O)c2ccccn2)cc1	–	–	–	–	–	–
CC(C)N(Cc1ccccc1)C(=O)C1CCCN(c2ncnc3c2nc2n3CCCCC2)C1 (stereo not drawn)	–	–	–	–	–	–
O=C(NCc1ccc(F)cc1)C1CCCN(S(=O)(=O)c2cccc3nonc23)C1 (stereo not drawn)	–	–	–	–	–	–
COc1cc(C(=O)NC(c2ccccc2)c2ccccc2)cc(OC)c1OC	–	–	9.4	–	–	–
COCCNC(=S)NC(=O)CC12CC3CC(CC(C3)C1)C2	–	–	8.3	–	–	–
SMILES	HTR5A ag ctr	OPRM1-OPRD1 ag	MC4R ag barr	HTR5A inv ctr	MC4R antagonist	OPRM1-OPRD1 inv
CN(C(=O)c1cccc(NC(=O)Cc2cccc(NC(=O)C3CCN(C(=O)c4ccccc4)CC3)c2)c1)C1CC1	9.1	–	–	–	–	–
Cc1ccc(C(=O)CCS(=O)(=O)c2ccc(Br)cc2)cc1	–	–	–	–	–	–
COC(=O)C(=N/Nc1ccccc1C(=O)OC)/C(C)=N/O	–	–	8.8	–	–	–
Cc1ccccc1-n1c(SCC(=O)NCC2CCCO2)nc2c([nH]c3ccccc32)c1=O (stereo not drawn)	–	–	–	52.4	–	53.6
Nc1c(-c2cccs2)cnn1-c1nc(-c2ccc(F)cc2)cs1	–	–	9.6	–	–	–
O=C(CSc1nc2[nH]ncc2c(=O)[nH]1)Nc1ccc(OC(F)(F)F)cc1	–	–	–	–	–	–
CC1=NN(c2ccccc2)C(=O)/C1=C/C=C/C=C/N(C)C	–	–	–	22	–	33
CC(=O)c1c(C)[nH]c(C(=O)OCC(=O)N(CC(C)C)C2CCS(=O)(=O)C2)c1C (stereo not drawn)	–	–	–	–	–	–
O=C(Nc1cc(Br)ccc1O)c1cc(-c2ccc3c(c2)OCO3)on1	–	–	–	–	–	–
CC1=C(C(=O)OC2CCCCC2)C(c2ccc(N(C)C)cc2)NC(=O)N1 (stereo not drawn)	–	–	–	–	–	–
O=C(O)CCC(=O)Nc1ccc(-c2nc3ccc(C(=O)c4ccccc4)cc3[nH]2)cc1	–	–	–	–	–	–
O=C(N/N=C\c1cn[nH]c1-c1ccc(Cl)cc1)c1cccs1	–	–	8.8	–	–	–
CC(NC(=O)c1ccc(F)cc1)c1ccccc1 (stereo not drawn)	10	–	–	–	–	–
c1ccc(CN2CCN(c3ncnc4c3[nH]c3ccccc34)CC2)cc1	–	–	–	–	–	–
O=C(c1ccc(Cl)c(S(=O)(=O)NCc2ccco2)c1)N1CCN(c2ccccc2F)CC1	12.9	–	–	–	–	–
Cc1nnc(SCC(=O)NC(=O)Nc2ccc3c(c2)OCCO3)s1	–	–	–	–	–	–
C[C@@H]1CN([C@@H](C)CO)C(=O)c2cc(NC(=O)C3CC3)ccc2O[C@@H]1CN(C)C(=O)NC1CCCCC1	–	–	–	–	–	–
CSc1ncccc1C(=O)OCC(=O)NCc1ccccc1	12.9	–	–	–	–	–
OCc1cn(-c2ccccc2)nc1-c1ccc(-c2nn(-c3ccccc3)cc2CO)cc1	–	–	–	–	–	–
O=C(c1ccc(NS(=O)(=O)c2cccc(F)c2)cc1)N1CCCCC1	–	–	–	–	–	–
CN(C)S(=O)(=O)c1cccc(C(=O)NC2CCSc3ccccc32)c1 (stereo not drawn)	–	–	–	–	–	–
CCc1ccc(C(=O)COC(=O)c2cccnc2Cl)cc1	–	–	–	–	–	–
COC(=O)c1ccc(OCc2nn[nH]n2)cc1	–	–	–	–	–	–
Cc1ccc(S(=O)(=O)NC(=O)C2(C)CCN2C(=O)Cc2ccc(Cl)cc2Cl)nc1 (stereo not drawn)	·	·	–	·	–	·
Cc1ccc(NC(=O)COc2cccc3c2OC(C)(C)C3)c(O)c1	13.4	–	–	–	–	–
CC(OC(=O)c1cccc(-n2cnnn2)c1)c1nc2ccccc2c(=O)[nH]1 (stereo not drawn)	–	–	–	–	–	–
COc1ccc(C(=O)CNc2ccccc2C#N)cc1	–	–	8.3	–	–	–
CSc1ccccc1NC(=O)c1cc(-c2ccc3c(c2)OCO3)on1	–	–	12.2	–	–	–
CC[C@@H]1[C@H]2CCCC(=O)N3CC[C@@H](C[C@@H]1Nc1ccccc1)[C@@H]23	–	–	–	–	–	–

Screening results from PubChem.
